The subject of assay [1] is Human immunodeficiency virus 1. Description: Antiviral activity against HIV1 JRFL infected in dog Cf2Th/CD4-CCR5 cells assessed as inhibition of viral entry incubated for 30 mins prior to infection and measured after 48 hrs post infection by luciferase reporter gene assay. To be noted: Human immunodeficiency virus 1, JRFL. It counts as functional, organism-based. Summed up:
(§1)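 Cf2Th-CD4/CCR5 target cells infected with recombinant luciferase-expressing HIV-1 pseudoviruses bearing the indicated strain's envelope glycoproteins, with compound at increasing concentrations; infection read as target-cell luciferase activity, expressed as percent of infection without compound; IC50 derived from this.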

Assay [2] concerns Human immunodeficiency virus 1. Kind of assay: Antiviral activity against HIV1 YU-2 infected in dog Cf2Th/CD4-CCR5 cells assessed as inhibition of viral entry incubated for 30 mins prior to infection and measured after 48 hrs post infection by luciferase reporter gene assay. It counts as functional, organism-based. To be noted: Human immunodeficiency virus 1, YU-2, Cf2Th-CCR5. Summed up: as §1

The test system of assay [3] is Human immunodeficiency virus 1. Kind of assay: Antiviral activity against HIV1 AD8 infected in dog Cf2Th/CD4-CCR5 cells assessed as inhibition of viral entry incubated for 30 mins prior to infection and measured after 48 hrs post infection by luciferase reporter gene assay. The class given is functional, organism-based. Particulars: Human immunodeficiency virus 1, AD8, Cf2Th-CCR5. Summed up: as §1
(In general: Reporter assays use an easily measured gene product as a stand-in for the process of interest.)

Assay [4] has as its system Human immunodeficiency virus 1. Kind of assay: Antiviral activity against HIV1 pseudotyped with A-MLV envelop glycoprotein infected in dog Cf2Th/CD4-CCR5 cells assessed as inhibition of viral entry incubated for 30 mins prior to infection and measured after 48 hrs post infection by luciferase reporter gene assay. It counts as functional, organism-based. To be noted: Human immunodeficiency virus 1, Cf2Th-CCR5. The method in brief: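 Control counterscreen: Cf2Th-CD4/CCR5 cells infected with luciferase-expressing HIV-1 pseudotyped with amphotropic murine leukemia virus envelope glycoproteins, compound at increasing concentrations; luciferase activity in target cells as percent of no-compound infection; IC50 from this.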

Assay [5] can be described thus: Binding affinity to HIV1 YU-2 gp120 by isothermal titration calorimetric analysis. On the set-up: species or system Human immunodeficiency virus 1.
Assay [6] deals with Human immunodeficiency virus 1. Kind of assay: Binding affinity to HIV1 YU-2 gp120 assessed as change in gibbs free energy by isothermal titration calorimetric analysis. In general terms: In ITC the heat of successive injections is recorded.
In assay [7] the test system is Human immunodeficiency virus 1. Kind of assay: Binding affinity to HIV1 YU-2 gp120 assessed as change in enthalpy by isothermal titration calorimetric analysis.
The subject of assay [8] is Human immunodeficiency virus 1. Kind of assay: Binding affinity to HIV1 YU-2 gp120 assessed as change in entropy by isothermal titration calorimetric analysis.
The subject of assay [9] is Human immunodeficiency virus 1. Description: Antiviral activity against HIV1 Clade B infected in human TZM-bl cells assessed as inhibition of viral entry incubated for 30 mins prior to infection and measured after 48 hrs post infection by luciferase reporter gene assay. The class given is functional, organism-based. Particulars: Human immunodeficiency virus 1, Clade B.

Assay [10] relates to Human immunodeficiency virus 1. Description: Antiviral activity against HIV1 Clade C infected in human TZM-bl cells assessed as inhibition of viral entry incubated for 30 mins prior to infection and measured after 48 hrs post infection by luciferase reporter gene assay. The class given is functional, organism-based. Particulars: Human immunodeficiency virus 1, Clade C.

The structures appear in SMILES notation. pIC50, pKd: −log10 of the molar value. Some results are limits rather than exact numbers.

`CN(Cc1ccc2c(c1)C[C@H](CNC(=N)N)[C@H]2NC(=O)C(=O)Nc1ccc(Cl)c(F)c1)C(=N)N`: the negative-log IC50 (pIC50) in assay [1] is 5.21; in assay [2], 6.10; in assay [3], 5.80; in assay [4] it was less than 4.00. The pKd in assay [5] was 7.02. In assay [6], the deltaG is -9.6 kcal/mol. The deltaH in assay [7] was -15.4 kcal/mol. In addition, the -TdeltaS in assay [8] came out at 5.8 kcal/mol.
Take `CN(Cc1ccc2c(c1)[C@H](NC(=O)C(=O)Nc1ccc(Cl)c(F)c1)[C@@H](CNC(=N)N)C2)C(=N)N`: the pIC50 was 4.71 in assay [1], 5.80 in assay [2], 5.92 in assay [3] and 4.08 in assay [4]. Also, in assay [5], the pKd was 7.02. In assay [6], the deltaG is -9.6 kcal/mol. The deltaH in assay [7] was -14.2 kcal/mol. For the same compound, the -TdeltaS in assay [8] is 4.6 kcal/mol.
Regarding `N=C(N)NC[C@H]1Cc2ccccc2[C@@H]1NC(=O)C(=O)Nc1ccc(Cl)c(F)c1`, the negative-log IC50 (pIC50) in assay [1] was 4.18; in assay [2] it was 5.42; in assay [3] it was 5.07; in assay [4], 4.03. In [5], this compound had a pKd of 6.96. Moreover, the deltaG in assay [6] is -9.5 kcal/mol. In addition, the deltaH in [7] is -17.9 kcal/mol. Further, in assay [8], the -TdeltaS was 8.4 kcal/mol.
As to `CNCc1ccc2c(c1)[C@H](NC(=O)C(=O)Nc1ccc(Cl)c(F)c1)[C@@H](CNC(=N)N)C2`, the pIC50 was 4.43 in [1], 5.68 in [2], 5.17 in [3] and less than 4.00 in [4]. Further, the pKd in assay [5] is 7.62. In assay [6], the deltaG is -10.4 kcal/mol. Moreover, the deltaH in assay [7] is -28.2 kcal/mol. In assay [8], the -TdeltaS came out at 17.8 kcal/mol.
Take `CNCc1ccc2c(c1)C[C@@H](CNC(=N)N)[C@@H]2NC(=O)C(=O)Nc1ccc(Cl)c(F)c1`: the values for the pIC50 in [1], in assay [2] and in assay [4] were less than 4.00, 4.68 and less than 4.00, respectively. Also, the pKd in assay [5] is 5.92. For the same compound, the deltaG in [6] was -8.1 kcal/mol. Besides, the deltaH in assay [7] was -13.2 kcal/mol. The -TdeltaS in assay [8] came out at 5.1 kcal/mol.
As for `CNCc1ccc2c(c1)C[C@H](CNC(=N)N)[C@H]2NC(=O)C(=O)Nc1ccc(Cl)c(F)c1`, the pIC50 in assay [1] was 4.84; in assay [2], 5.89; in assay [3], 5.51; in [4] it was less than 4.00; in assay [9] it was 5.46; in assay [10] it was 4.77. Besides, the pKd in assay [5] is 7.33. The deltaG in assay [6] is -10 kcal/mol. Moreover, in [7], the deltaH is -20.7 kcal/mol. Moreover, the -TdeltaS in assay [8] turned out to be 10.7 kcal/mol.
With `CNCc1ccc2c(c1)[C@@H](NC(=O)C(=O)Nc1ccc(Cl)c(F)c1)[C@H](CNC(=N)N)C2`, the pIC50 in assay [1] is less than 4.00; in [2], 4.06; in assay [3], less than 4.00; in [4], less than 4.00. The same compound had a pKd in [5] of 5.47. Moreover, in assay [6], the deltaG is -7.5 kcal/mol. Also, the deltaH in assay [7] was -11.3 kcal/mol. In assay [8], the -TdeltaS is 3.8 kcal/mol.

The term pIC50 denotes the negative decadic logarithm of the IC50, by convention in mol/L. By pKd is commonly meant the negative decadic logarithm of the Kd, by convention in mol/L. A higher pKd goes with a small Kd.

The record behind these values is ChEMBL document CHEMBL4680075, “Small-Molecule CD4-Mimics: Structure-Based Optimization of HIV-1 Entry Inhibition” (ACS Med Chem Lett, 2016).
